Inconclusive results are not listed.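 How the source made its calls, unless noted: active means RAM network inhibition above 8.4% in each of two replicates, 3 SD over the compound average; inconclusive means above 8.4% inhibition in only one replicate; inactive means 8.4% inhibition or less in each replicate.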
Assays:
[1] = S. cerevisiae growth inhibition in permissive medium (OD615), pilot counter-assay for S. cerevisiae lifespan shortening project, permissive growth control (AID 705;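 active means growth inhibition above 25% in both replicates, a cutoff set 3 SD above the mean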); details: OD615, 24 h, at 10 µM, active compounds read high
Procedure, shortened: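 Material: engineered DeaD yeast; Compound: one dose 10 µM, DMSO 0.25% final; Detection: absorbance (optical density) at 615 nm; Buffer or medium: permissive raffinose/galactose medium; Timing: 24 h exposure, 30 °C.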

[2] = S. cerevisiae growth inhibition in restrictive medium, OD615, pilot screen, restrictive growth control, yeast lifespan reduction project (AID 706;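 active means growth inhibition above a set limit, 3 SD over mean compound inhibition, in both replicates, cut at about 43% in these data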;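 further: modified DeaD lifespan yeast strain shifted to restrictive glucose medium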); details: OD615, 48 h, at 10 µM, active compounds read high
Procedure, shortened: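 Buffer or medium: restrictive glucose medium (CSMM-D); test system: modified S. cerevisiae; doses: single dose of 10 µM compound final, 0.25% DMSO; schedule: 48 h compound exposure at 30 °C; detection: absorbance (optical density) measured at 615 nm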

[3] = doxorubicin toxicity protection in MRP-1 cells – H69AR cells, CellTiter-Glo, duplicate, MRP-1 activator project, pilot screen (AID 807;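 active means viability increase at or above a cutoff of the median across tested compounds plus 3 SD, cut at about 8.5% in these data, passing the limit was not always enough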;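 further: compound pretreatment 18-22 h then 72 h combined with doxorubicin; 0% = doxorubicin alone and 100% = vehicle without doxorubicin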); details: H69AR viability with doxorubicin, CellTiter-Glo luminescence; at 10 µM; active compounds read high
[4] = viability of HCT116 without oncogenic beta-catenin – human colon tumor cells, pilot screen (AID 823;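 active means cell viability at or below a set limit in both duplicate runs, the limit being the all-compound median minus 4 SD, cut at about 23% in these data, passing the limit was not always enough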;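 further: 0% = wells killed by 20 µM Hyamine and 100% = untreated DMSO cell wells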); details: HCT116 beta-catenin knockout viability, CellTiter-Glo, 60 h; at 10 µM; active compounds read low
[5] = viability of PTEN-null HCT116 cells – cell-based, HCT116 clonal line, CellTiter-Glo, pilot screen (AID 824;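 active means viability at or below 27.92% in each of two runs, the all-compound median minus 4 SD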;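 further: 0% = 20 µM Hyamine control and 100% = vehicle cell control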); details: HCT116 PTEN-deleted viability, 60 h, at 10 µM, active compounds read low
[6] = RAM pathway blockade in budding yeast – dse1pr::URA3 reporter, 5-FOA selection, pilot screen (AID 869;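 active means inhibition over a set limit, the all-compound mean plus 3 SD, in both replicate runs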;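 further: 0% = DMSO wells with no growth and 100% = 10 µM 1-NA-PP1 with full growth; RAM network block rescues cells from 5-FOA so hits raise OD615 growth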); details: S. cerevisiae dse1pr::URA3 5-FOA growth, OD615, 2 d; at 10 µM; active compounds read high; strain carries analog-sensitive mutant Cbk1 kinase
[7] = RAM signaling pathway blockade in yeast – S. cerevisiae, Pdr1DBD-CYC8 efflux-inhibited sensitized strain, primary screen (AID 1298);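 further: 0% = DMSO untreated cells without growth and 100% = 10 µM 1-NA-PP1 full growth; higher means more yeast growth rescued from 5-FOA killing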; details: S. cerevisiae cbk1-as DSE1-URA3 strain, 5-FOA growth OD615, 2 d; at 50 µM; active compounds read high

COc1ccc(C2SCC(C(=O)O)N2C(C)=O)cc1OC (stereo unspecified)
inactive: growth inhibition [1] 0.095% | growth inhibition [2] 1.78% | viability increase [3] 0.1% | viability [4] 96.5% | viability [5] 102% | inhibition [6] 1.33% | RAM network inhibition [7] 7.78%

CCC(=O)N=c1sc2c(C)cc(C)cc2n1CC(=O)OC
inactive: growth inhibition [1] -9.96% | growth inhibition [2] -16.1% | viability increase [3] -0.83% | viability [4] 92.4% | viability [5] 88.7% | inhibition [6] 1.55% | RAM network inhibition [7] 2.76%

CC(C)Nc1ncnc2c1cnn2-c1ccc(Cl)cc1
inactive: growth inhibition [1] 5.42% | growth inhibition [2] -5.25% | viability increase [3] -3.14% | viability [4] 83.3% | viability [5] 72.6% | inhibition [6] 1.14% | RAM network inhibition [7] -0.94%

COc1cc2c(c(O)c1OC)C(=O)C(OC)CCC2 (stereo unspecified)
inactive: growth inhibition [1] 0.06% | growth inhibition [2] -2.16% | viability increase [3] -0.47% | viability [4] 97% | viability [5] 93.7% | inhibition [6] 0.275% | RAM network inhibition [7] -0.62%

COc1ccc(CCNS(=O)(=O)c2ccc3c(c2)oc(=O)n3C)cc1OC
inactive: growth inhibition [1] -5.33% | growth inhibition [2] -1.19% | viability increase [3] -0.83% | viability [4] 105% | viability [5] 94.2% | inhibition [6] 2.37% | RAM network inhibition [7] 0.8%

Cn1nnnc1SCc1nc2ccccc2[nH]1
inactive: growth inhibition [1] -7.39% | growth inhibition [2] -5.67% | viability increase [3] 0.69% | viability [4] 101% | viability [5] 102% | inhibition [6] 0.215% | RAM network inhibition [7] 3.43%

O=C(NCCCN1CCOCC1)c1cc(-c2ccc3c(c2)OCO3)nc2ccccc12
inactive: growth inhibition [1] -19.7% | growth inhibition [2] -7.51% | viability increase [3] -3.78% | viability [4] 92.8% | viability [5] 89.3% | inhibition [6] 1.26% | RAM network inhibition [7] 7.64%

Nc1ccc(OCc2ccccc2)cc1
inactive: growth inhibition [1] -14.4% | growth inhibition [2] -9.93% | viability increase [3] -4.17% | viability [4] 98.7% | viability [5] 89.4% | inhibition [6] 1.9% | RAM network inhibition [7] 5.27%

COc1ccccc1Nc1cc(C(=O)NCCCN2CCOCC2)c2ccccc2n1
inactive: growth inhibition [1] -7.99% | growth inhibition [2] -0.795% | viability increase [3] -3.47% | viability [4] 89.1% | viability [5] 91.4% | inhibition [6] 0.455% | RAM network inhibition [7] 0.58%

Cc1ccoc1C(=O)NCc1occc1C(=O)O
inactive: growth inhibition [1] -12.6% | growth inhibition [2] -16.8% | viability increase [3] -3.44% | viability [4] 96.2% | viability [5] 93.1% | inhibition [6] -0.575% | RAM network inhibition [7] 1.58%

CC(C)(C)c1nnc2sc(SCC(=O)c3cccs3)nn2c1=O
inactive: growth inhibition [1] -4.01% | growth inhibition [2] -13.1% | viability increase [3] -6% | viability [4] 71.1% | viability [5] 81.8% | inhibition [6] 2.62% | RAM network inhibition [7] 5.25%

O=C1c2ccccc2C(=O)N1CCC(=O)N1CCCc2ccccc21
inactive: growth inhibition [1] -19.9% | growth inhibition [2] -13.7% | viability increase [3] -0.26% | viability [4] 93.8% | viability [5] 96.8% | inhibition [6] 2.32% | RAM network inhibition [7] 7.36%

CCC(Sc1nc2ccccc2[nH]1)C(=O)Nc1cc(C)on1 (stereo unspecified)
inactive: growth inhibition [1] -13% | growth inhibition [2] -17.9% | viability increase [3] 1.02% | viability [4] 100% | viability [5] 101% | inhibition [6] 1.1% | RAM network inhibition [7] -0.37%

Cn1c(=O)c2c(nc(SCc3cc4c(cc3Cl)OCO4)n2C)n(C)c1=O
inactive: growth inhibition [1] -5.9% | growth inhibition [2] -0.11% | viability increase [3] -0.21% | viability [4] 99.6% | viability [5] 100% | inhibition [6] 1.15% | RAM network inhibition [7] 5.36%

CC(=O)NC(CCS(C)(=O)=O)C(=O)Nc1ccc(Oc2ccccc2)cc1 (stereo unspecified)
inactive: growth inhibition [1] -7.71% | growth inhibition [2] -16.7% | viability increase [3] -0.67% | viability [4] 101% | viability [5] 93.5% | inhibition [6] 1.69% | RAM network inhibition [7] 5.21%

CCCc1n[nH]c2c1C(=O)CC(C)(C)C2
inactive: growth inhibition [1] -9.08% | growth inhibition [2] -9.82% | viability increase [3] -1.76% | viability [4] 95.6% | viability [5] 102% | inhibition [6] 0.98% | RAM network inhibition [7] 2.76%

Cc1cc2cc(CNC(=O)c3ccc(S(=O)(=O)N4CCCCC4)cc3)ccc2n1C
inactive: growth inhibition [1] 14.5% | growth inhibition [2] 11.4% | viability increase [3] -0.91% | viability [4] 97.4% | viability [5] 94.2% | inhibition [6] 1.04% | RAM network inhibition [7] 3.71%

O=C(Nc1nnc(-c2cccs2)o1)c1ccco1
inactive: growth inhibition [1] -0.7% | growth inhibition [2] -3.64% | viability increase [3] -4.39% | viability [4] 93.8% | viability [5] 89.8% | inhibition [6] 0.34% | RAM network inhibition [7] -2.19%

COc1cccc(C2CC(c3ccccc3OC)n3nc(N)nc3N2)c1 (stereo unspecified)
inactive: growth inhibition [1] -0.495% | growth inhibition [2] 6.87% | viability increase [3] -1.09% | viability [4] 98.1% | viability [5] 95.2% | inhibition [6] 1.06% | RAM network inhibition [7] 1.98%

CCOC(=O)N1CCN(C(=O)CS(=O)Cc2nc(-c3ccc(C)cc3)oc2C)CC1 (stereo unspecified)
inactive: growth inhibition [1] -5.11% | growth inhibition [2] 7.44% | viability increase [3] -1.59% | viability [4] 89.3% | viability [5] 92.1% | inhibition [6] 1.68% | RAM network inhibition [7] 7.07%

O=S(=O)(NCC(c1cccnc1)N1CCN(c2ccc(F)cc2)CC1)c1cccs1 (stereo unspecified)
inactive: growth inhibition [1] -0.1% | growth inhibition [2] -0.165% | viability increase [3] -1.56% | viability [4] 87.9% | viability [5] 86.8% | inhibition [6] 2.22% | RAM network inhibition [7] 3.87%

Cc1cccc(C2N(c3ccc(F)cc3)C(=O)C3CCCN32)c1 (stereo unspecified)
inactive: growth inhibition [1] -1.45% | growth inhibition [2] -4.47% | viability increase [3] 0.04% | viability [4] 98.4% | viability [5] 94.8% | inhibition [6] 0.71% | RAM network inhibition [7] 3.46%

O=C1C2CC=C(Cl)CC2C(=O)N1CC1Cc2ccccc2CO1 (stereo unspecified)
inactive: growth inhibition [1] -5.07% | growth inhibition [2] 0.875% | viability increase [3] 1.29% | viability [4] 96.2% | viability [5] 101% | inhibition [6] 2.77% | RAM network inhibition [7] -2.81%

O=C1NCCCC1C(=O)N1CCN(C(c2ccccc2)c2ccccc2)CC1 (stereo unspecified)
inactive: growth inhibition [1] 6.11% | growth inhibition [2] 11.2% | viability increase [3] 1% | viability [4] 98.5% | viability [5] 94.3% | inhibition [6] 0.65% | RAM network inhibition [7] 7.67%

CC(NC(=O)C1CCCN(S(=O)(=O)c2cnc[nH]2)C1)c1ccccc1 (stereo unspecified)
inactive: growth inhibition [1] 2.1% | growth inhibition [2] 2.4% | viability increase [3] -0.99% | viability [4] 98.3% | viability [5] 97.4% | inhibition [6] -0.19% | RAM network inhibition [7] -0.35%

O=c1[nH]c(NC2CCCCC2)nnc1Cc1ccccc1
inactive: growth inhibition [1] -10% | growth inhibition [2] -5.11% | viability increase [3] 0.04% | viability [4] 102% | viability [5] 97.6% | inhibition [6] 2.53% | RAM network inhibition [7] 1.52%

COc1ccc(Cl)cc1NC(=O)c1nc2nc(C)cc(C(F)F)n2n1
inactive: growth inhibition [1] -3.76% | growth inhibition [2] -10.8% | viability increase [3] -4.12% | viability [4] 94.4% | viability [5] 88.4% | inhibition [6] 2.35% | RAM network inhibition [7] 2.1%

CCC(NC(=O)c1ccccc1NC(=O)c1ccco1)C(=O)O (stereo unspecified)
inactive: growth inhibition [1] -0.94% | growth inhibition [2] -12.6% | viability increase [3] -4.34% | viability [4] 109% | viability [5] 95.7% | inhibition [6] 0.27% | RAM network inhibition [7] 0.73%

COc1ccccc1N1CCN(C(=O)COc2ccc(C)cc2Br)CC1
inactive: growth inhibition [1] -7.34% | growth inhibition [2] -9.51% | viability increase [3] -1.4% | viability [4] 83.5% | viability [5] 72.4% | inhibition [6] -0.16% | RAM network inhibition [7] 2.61%

O=C(Cn1cc2c(n1)CCCC2)N1CCCC1
inactive: growth inhibition [1] -1.5% | growth inhibition [2] 1.53% | viability increase [3] 0.07% | viability [4] 95.5% | viability [5] 96.6% | inhibition [6] 1.14% | RAM network inhibition [7] 4.6%

CCc1c(C)sc(NC(=O)c2cc(C3CC3)on2)c1C#N
inactive: growth inhibition [1] -7.33% | growth inhibition [2] 15% | viability increase [3] 1.11% | viability [4] 99% | viability [5] 102% | inhibition [6] 3.36% | RAM network inhibition [7] -0.84%

Cc1ccc(S(=O)(=O)Cc2ccc(C(=O)N3CCCCCC3)o2)cc1
inactive: growth inhibition [1] -10.6% | growth inhibition [2] -22.4% | viability increase [3] -1.93% | viability [4] 98.8% | viability [5] 96.2% | inhibition [6] 1.73% | RAM network inhibition [7] 8.33%

O=C(Nc1ccc2c(c1)OCO2)c1ccncc1
inactive: growth inhibition [1] -10.6% | growth inhibition [2] 0.215% | viability increase [3] -0.85% | viability [4] 87.9% | viability [5] 90.1% | inhibition [6] 0.205% | RAM network inhibition [7] 3.42%
